Screening data: PubChem BioAssay, several laboratories
Dynein cargo inh: inhibitors of GR-EGFP nuclear translocation, primary screen, dynein cargo transport inhibitor project, imaging, high-content, 3617.4 mouse cells | test concentration mostly 20 µM; stimulated with dexamethasone, 1 µM; stronger effect = lower value | z-score, hits read low | actives 0.47% (n = 220,000);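 active means plate z-score of nuclear minus cytoplasmic receptor signal below a set negative limit, without overly bright fluorescence or cell loss, cut at about -3.5 in these data, passing the limit was not always enough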;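 further: z-score of nuclear minus cytoplasmic ring GR-EGFP intensity difference per well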
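medium = tetracycline-free induction medium containing charcoal-stripped FBS | also added = 1.0 µM final dexamethasone stimulus | schedule = 48 h induction, 1 h compound, 30 min dex at 37 °C | technique = fixed, Hoechst-stained cells imaged at 10x for EGFP | measure = GR-EGFP nuclear translocation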
b-catenin transl: modulators of beta-catenin nuclear translocation, primary screen, imaging, HeLa cells, immunofluorescence, high-content; actives 0.3% (n = 190,000); nuclear translocation activity, % at 5 µM;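 active means nuclear translocation activity above 50% at 5 µM, with a well cell count of 50 or more; inconclusive means wells under 50 cells across six images, flagged as toxic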;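 further: per-cell ratio of nuclear to cytoplasmic median beta-catenin stain intensity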
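Technique: fluorescence imaging of beta-catenin antibody stain plus DAPI / Material: human HeLa cell line / Incubation: compound treatment 24 h, 37°C, 5% CO2 / Read-out basis: % activation of per-cell nuclear versus cytoplasmic median beta-catenin signal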
MT stabilizer: microtubule stabilizers in HeLa cells, primary screen, imaging, high-content imaging; HeLa tubulin immunostaining HCS, 24 h; share of cells brighter than vehicle mean+2SD; % tubulin-high responders, % at 10 µM; actives 0.83% (n = 200,000); AID 2205, 2009;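 active means plate Z-score above 3 for both tubulin-high and condensed-nucleus cell shares, with cell loss under 80%, at 10 µM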;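 further: anti alpha tubulin signal scored within the nucleus-defined area of each cell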
Lmaj promast: Leishmania major promastigote growth inhibition, primary screen; Leishmania major promastigotes, resazurin fluorescence viability; inhibition, % at 10 µM; actives 9% (n = 200,000); in the data active means inhibition above about 50%;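 further: promastigotes grown with compound for 44 hours at 28 °C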
HSV augment: enhancers of HSV replication in host cells, fold increase, host cell viability | HSV replication augmentation in cells | actives 0.005% (n = 220,000) | maximum fold increase; in the data active means maximum fold increase above about 1.5; inconclusive means no clear call, values can overlap the other calls; tested in PC3 cells
Of the large screens only hits and unclear results are named; the others gave an inactive call. Only some compounds are listed: those with a hit (about 8.9% of all), similar ones and a draw of the others.

Cc1ccc(/C=N/NC(=O)c2cc(C3CC3)nc3ccccc23)o1	MT stabilizer 22.8
CCc1ccc(NC(=O)c2ccc(C3SCC(=O)N3CCc3ccccc3)cc2)cc1 (stereo unspecified)	Lmaj promast 92.9 (no result: HSV augment)
COc1cccc(CNc2ccc(N3CCCCC3)cc2)c1OC	Lmaj promast 100 (no result: b-catenin transl)
O=c1[nH][nH]c(-c2ccccc2O)c1C(C[N+](=O)[O-])c1cccc(Cl)c1 (stereo unspecified)	Lmaj promast 100
COc1cccc(-n2nc3c(=S)[nH]nc(C)c3c2C)c1	none (no result: HSV augment)
Cn1c2ccccc2c(=O)c2c(=O)n(C3CCCCCC3)c(C3CCCCC3)nc21	Lmaj promast 74
COC1=C(Nc2ccc(OC)cc2)C(=O)c2ccccc2C1=O	Lmaj promast 69
Cc1cc(OCC(=O)Nc2ccncc2)c(C)cc1Br	none
Cc1cccnc1Sc1c([N+](=O)[O-])ncn1C	none
CCN1CCN(Cc2ccc(OCc3ccccc3)c(OC)c2)CC1	Lmaj promast 65
C=CCNCCCCOc1ccc(Br)cc1C	Lmaj promast 99
COc1ccc(C(c2nnnn2C2CCCCC2)N2CCN(c3ccccc3)CC2)cc1 (stereo unspecified)	Lmaj promast 84 (no result: HSV augment)
CC(C)C(=O)NC(=S)Nc1sc2c(c1C(N)=O)CCCC2	none
COc1cccc(CN2CCC(C(=O)N3CCN(c4ccccc4F)CC3)CC2)c1	Lmaj promast 89 (no result: HSV augment)
O=C(CN1CCCC1)Nc1ccccc1C(=O)c1ccccc1	none (no result: MT stabilizer, Lmaj promast)
OCCCCCN=c1cc(-c2ccccc2)oc2ccc(Cl)cc12	Lmaj promast 95
Cc1cc(C(=O)OCc2nnc(-c3ccccc3)o2)c(C)n1-c1ccccc1	none
CC(=O)c1c(C)[nH]c(C(=O)CSc2ncnc3sc(-c4ccccc4)cc23)c1C	Lmaj promast 74
COc1ccc(-c2nc3ccccc3n2Cc2ccc(C)cc2)cc1	Lmaj promast 82.5
CCOC(=O)C1=C(C)C2C3C(=O)N(c4ccccc4C)C(=O)C3C1(C)C1C(=O)N(c3ccccc3C)C(=O)C21 (stereo unspecified)	Lmaj promast 56
COc1ccccc1CN1C(=O)[C@H]2Cc3c([nH]c4ccccc34)C(C)(C)N2C1=O	none (no result: Dynein cargo inh, b-catenin transl, MT stabilizer, Lmaj promast)
COc1ccc(C(=O)Nc2ccc(S(=O)(=O)N3CCCCC3)cc2)cc1OC	Lmaj promast 67 (no result: b-catenin transl)
CC(=O)NCCC(=O)Nc1sc2c(c1-c1nc3ccccc3[nH]1)CCCC2	Lmaj promast 98
CCOC(=O)c1ccc(NC(=O)CN2C(=O)NC3(CCCCCC3)C2=O)cc1	Lmaj promast 91
CC(=O)c1ccc(NC(=S)N2CCC(Cc3ccccc3)CC2)cc1	none (no result: MT stabilizer, Lmaj promast)
CCOC(=O)c1cnc2c(c(C)nn2CC)c1NC1CC1	none
Nc1nc(-c2ccccc2)nc2sc3c(c12)CCCC3	Lmaj promast 60.0
S=C(c1ccc(N2CCCC2)c(Br)c1)N1CCCCC1	none
O=c1cnn(-c2ccc(Cl)cc2Cl)c(-c2ccccc2)c1	Lmaj promast 91.5 (no result: HSV augment)
CC(C)CC(=O)NC(c1ccccc1Cl)c1c(O)ccc2ccccc12 (stereo unspecified)	Lmaj promast 100
CC(=O)Nc1ccc(CN2CCCCCCC2)cc1	none
Clc1ccc(OCCN2CCOCC2)cc1Cl	Lmaj promast 86 (no result: b-catenin transl)
Fc1cccc(CN2CCN3CCCC3C2C2CCCCC2)c1 (stereo unspecified)	Lmaj promast 89
COc1ccc2[nH]c(C)c(CCNC(=S)Nc3ccccc3C)c2c1	none (no result: HSV augment)
O=C(C1CCN(C2CCN(C/C=C/c3ccccc3)CC2)CC1)N1CCOCC1	Lmaj promast 59.4
Cc1ccc(C(c2nnnn2C2CCCCC2)N2CCc3ccccc32)cc1 (stereo unspecified)	Lmaj promast 53
COc1ccccc1N(C)S(=O)(=O)c1ccc(C(=O)OCC(=O)NCc2cccs2)cc1	none (no result: MT stabilizer, Lmaj promast)
CCCCN(CC)C(=S)Nc1ccc2nc(N3CCN(C)CC3)cc(C)c2c1	Lmaj promast 53
Cc1cc(C(=O)N/N=C/c2ccc(C)o2)c2ccccc2n1	MT stabilizer 14.5
Cc1[nH][nH]c(=O)c1C(c1ccc(-c2cccc(C(=O)O)c2)o1)c1c(C)[nH][nH]c1=O	none
Cc1cc(C)n(CCc2nc(-c3ccc(C)o3)cs2)n1	none
COc1ccc(/C=N/N=C2/NC(=O)C(CC(=O)O)S2)cc1OCc1ccc(Cl)cc1Cl (stereo unspecified)	none
CCCOc1c(OC)cccc1C1CC(=O)Nc2cc3c(cc21)OCCO3 (stereo unspecified)	MT stabilizer 50.7 (no result: b-catenin transl)
COc1cc(/C=C/C(C)=O)cc(OC)c1OC	none
CCCCc1nc2n[nH]c(N)c2c2c1CCC2	none
O=C(Cn1ncc(Cl)c(Cl)c1=O)NC1CCS(=O)(=O)C1 (stereo unspecified)	none (no result: MT stabilizer, Lmaj promast)
Cc1cc(C)cc(C(=O)NC(=S)Nc2ccc(Cc3ccncc3)cc2)c1	MT stabilizer 12.0
Cc1ccc(Cn2c(/C=C/c3ccco3)nc3ccccc32)cc1	none (no result: HSV augment)
OCCNCCSc1ccc(Cl)cc1	none
COc1ccc(C(=S)N2CCCC2)cc1	none
Cc1cc(Br)ccc1OCCCCNCCO	Lmaj promast 86
N=c1sccn1CC(=O)Nc1cc(Cl)ccc1Oc1ccccc1	Lmaj promast 100
Clc1ccc2nc(N3CCNCC3)nc(-c3ccccc3)c2c1	Lmaj promast 101
CC1NC(=O)N(C)[C@@H]2NC(=O)N(C)C(c3ccc([N+](=O)[O-])cc3)[C@@H]12 (stereo partly specified)	none
COCC(C)NCc1cccc([N+](=O)[O-])c1 (stereo unspecified)	none
CN1CC(c2ccc(C#N)cc2)C2(COc3ccccc3C2=O)C12C(=O)Nc1ccccc12 (stereo unspecified)	Lmaj promast 90.0 (no result: b-catenin transl)
O=c1ccc2cc3c4c(c2o1)CCCN4CCC3	HSV augment inconclusive
OC(COc1ccc(Br)cc1)CN1CCOCC1 (stereo unspecified)	none
CCc1nnc(N/N=C/c2c(Cl)cccc2Cl)n1N	Lmaj promast 50.3
CC(CCc1ccccc1)NC(=O)CN1CCN(c2ccc(O)cc2)CC1 (stereo unspecified)	Lmaj promast 63.9
O=C(Cc1ccc(Cl)c(Cl)c1)Nc1cccc(S(=O)(=O)N2CCOCC2)c1	Lmaj promast 55
Cc1[nH]c2ccc(F)cc2c1CCN(Cc1cccnc1)C(=S)Nc1cccc(F)c1	Lmaj promast 100.3
COc1ccc(NC2=C(NCCO)C(=O)c3ccccc3C2=O)cc1	MT stabilizer 21
COCn1c(-c2ccc(OC)cc2)nc2ccccc21	none
CC(C)(C)N=C1NN=C(c2cc3ccccc3o2)CS1	none
CC1(C)CC(=O)C(C2C3=C(CC(C)(C)CC3=O)Oc3ccccc32)C(=O)C1 (stereo unspecified)	none (no result: MT stabilizer, Lmaj promast)
CC(C)n1c(C(=O)OCC(=O)NCc2ccc3c(c2)OCO3)cc2occc21	none
C=CCOc1ccc(CNn2cn[nH]c2=S)cc1	none
c1ccc(CN2CCC(=NNc3nc4ccccc4[nH]3)CC2)cc1	none
